# ChEMBL document CHEMBL3745639, “Structure-activity relationships for lipoprotein lipase agonists that lower plasma triglycerides in vivo” (Eur J Med Chem, 2015)
# The source made the active and inactive calls. No cut-off for these calls is given here.
# Legend:
# [1] = Kinetic aqueous solubility of the compound in PBS at pH 7.4 after 2 hrs by LC-MS/MS analysis; type: physicochemical; conditions: read-out: Kinetic_solubility
# How it was run: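 Kinetic solubility from a 10 mM DMSO stock diluted 1:100 (1% DMSO, maximum detectable 0.1 mM) into PBS pH 7.4 or HCl-adjusted PBS at about pH 1.2. Incubated at 37 °C for 2 h in sealed glass vials, centrifuged at 10000 x g, 37 °C, 20 min, then LC-MS/MS.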
# [2] = biological target: T1, Lipoprotein lipase (Bos taurus) (UniProt P11151); test: Induction of bovine LPL stabilization using intralipid as substrate at 25 uM preincubated for 10 mins with human recombinant ANGPTL4 followed by substrate addition measured after 45 mins relative to control
# T1 sequence (whole entry): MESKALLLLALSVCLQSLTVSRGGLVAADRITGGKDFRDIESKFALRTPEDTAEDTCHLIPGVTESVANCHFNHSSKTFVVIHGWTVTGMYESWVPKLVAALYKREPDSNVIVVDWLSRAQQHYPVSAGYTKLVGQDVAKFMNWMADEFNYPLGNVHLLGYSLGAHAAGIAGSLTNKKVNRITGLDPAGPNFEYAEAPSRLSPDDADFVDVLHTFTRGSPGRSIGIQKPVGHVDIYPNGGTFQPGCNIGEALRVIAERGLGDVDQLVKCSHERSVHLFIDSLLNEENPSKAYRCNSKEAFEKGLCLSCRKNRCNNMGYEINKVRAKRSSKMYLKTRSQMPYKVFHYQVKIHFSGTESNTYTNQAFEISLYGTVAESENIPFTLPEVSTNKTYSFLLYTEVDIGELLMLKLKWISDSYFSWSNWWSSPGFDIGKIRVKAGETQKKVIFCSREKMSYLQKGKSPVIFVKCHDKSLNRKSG
# How it was run: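 Compound in DMSO in buffer (50 mM potassium phosphate pH 7.4, 0.15 M NaCl, 0.01% Triton X-100), with human ANGPTL4 N-terminal fragment (aa 26-184, 75 nM final) and bovine LPL (15 nM final). Preincubated 10 min at 25 °C with shaking. Stopped after 45 min with 2.5% Triton X-100, and NEFA measured enzymatically. Activity normalised between DMSO+LPL+ANGPTL4 (0%) and DMSO+LPL (100%).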
# [3] = Apparent permeability across basolateral to apical side in human Caco2 cells at 10 uM after 15 to 60 mins; type: ADME, cell-based; conditions: Caco-2
# [4] = Intrinsic clearance in human liver microsomes at 1 uM after 5 to 40 mins by LC-MS/MS analysis in presence of NADPH; type: ADME; conditions: read-out: CLH
# How it was run: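 Pooled liver microsomes (0.5 mg/ml) with compound at 1 μM in 0.1 M phosphate buffer pH 7.4. Reaction started with NADPH 1 mM. Sampled at 0, 5, 15 and 40 min in duplicate, quenched with acetonitrile containing warfarin, then LC-MS/MS.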
# Mus musculus = test: Hypolipidemic activity in C57B16/J mouse assessed as reduction in plasma triglyceride level at 10 mg/kg, ip qd administered for 4 days followed by olive oil injection through oral gavage one hour post last dose measured at 180 mins; type: functional, organism-based
# How it was run: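 Female C57B16/J mice, 8-9 weeks, about 18 g, n = 8/group. Given 10 mg/kg i.p. once daily for 4 days, 0.5 ml in PBS pH 7.4 with 3% DMSO and 0.2% Triton X-100. Fasted 8 h before the last dose, then 0.2 ml oral olive oil gavage 1 h after it. Tail-vein EDTA plasma taken at baseline and every 60 min to 180 min. TG measured enzymatically, reported as mean ± SD.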
# Bile acid receptor = biological target: T2, Bile acid receptor (Homo sapiens, UniProt Q96RI1); test: Agonist activity at FXR (unknown origin)
# T2 sequence (Q96RI1 whole entry): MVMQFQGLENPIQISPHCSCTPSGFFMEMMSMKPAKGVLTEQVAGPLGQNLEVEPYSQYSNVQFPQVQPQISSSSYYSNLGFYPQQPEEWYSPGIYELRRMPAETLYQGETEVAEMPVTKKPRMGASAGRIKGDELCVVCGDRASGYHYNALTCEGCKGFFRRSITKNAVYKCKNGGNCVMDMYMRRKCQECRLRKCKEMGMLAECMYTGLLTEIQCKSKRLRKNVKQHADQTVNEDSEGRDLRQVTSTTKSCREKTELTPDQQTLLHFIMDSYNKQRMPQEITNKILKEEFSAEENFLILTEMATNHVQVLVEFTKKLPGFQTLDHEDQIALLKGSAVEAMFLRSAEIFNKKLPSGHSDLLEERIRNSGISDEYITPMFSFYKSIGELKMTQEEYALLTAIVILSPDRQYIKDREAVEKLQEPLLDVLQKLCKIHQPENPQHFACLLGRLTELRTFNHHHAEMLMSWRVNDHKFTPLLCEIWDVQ
# How it was run: (§1)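 Single agonist-mode profiling at ten concentrations against FXR, PPARα, PPARγ and RXRα, run as an outside screening service.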
# [5] = biological target: T3, Peroxisome proliferator-activated receptor alpha (Homo sapiens, UniProt Q07869); test: Agonist activity at PPARalpha (unknown origin); how it was run: as §1
# T3 sequence (Q07869 whole entry): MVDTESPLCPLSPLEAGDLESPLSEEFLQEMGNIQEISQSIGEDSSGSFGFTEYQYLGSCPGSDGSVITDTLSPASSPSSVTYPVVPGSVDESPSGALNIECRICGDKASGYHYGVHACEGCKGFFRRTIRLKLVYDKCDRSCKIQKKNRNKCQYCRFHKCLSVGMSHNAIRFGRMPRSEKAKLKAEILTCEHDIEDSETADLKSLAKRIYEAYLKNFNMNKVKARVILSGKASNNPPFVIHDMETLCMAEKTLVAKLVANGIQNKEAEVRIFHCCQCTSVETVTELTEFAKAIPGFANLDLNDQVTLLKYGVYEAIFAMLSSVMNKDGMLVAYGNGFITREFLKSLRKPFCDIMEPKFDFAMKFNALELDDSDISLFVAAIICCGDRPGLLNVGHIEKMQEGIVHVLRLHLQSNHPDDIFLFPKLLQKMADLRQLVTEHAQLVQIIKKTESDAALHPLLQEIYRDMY
# [6] = biological target: T4, Retinoic acid receptor RXR-alpha (Homo sapiens, UniProt P19793); test: Agonist activity at RXRalpha (unknown origin); how it was run: as §1
# T4 sequence (P19793 whole entry): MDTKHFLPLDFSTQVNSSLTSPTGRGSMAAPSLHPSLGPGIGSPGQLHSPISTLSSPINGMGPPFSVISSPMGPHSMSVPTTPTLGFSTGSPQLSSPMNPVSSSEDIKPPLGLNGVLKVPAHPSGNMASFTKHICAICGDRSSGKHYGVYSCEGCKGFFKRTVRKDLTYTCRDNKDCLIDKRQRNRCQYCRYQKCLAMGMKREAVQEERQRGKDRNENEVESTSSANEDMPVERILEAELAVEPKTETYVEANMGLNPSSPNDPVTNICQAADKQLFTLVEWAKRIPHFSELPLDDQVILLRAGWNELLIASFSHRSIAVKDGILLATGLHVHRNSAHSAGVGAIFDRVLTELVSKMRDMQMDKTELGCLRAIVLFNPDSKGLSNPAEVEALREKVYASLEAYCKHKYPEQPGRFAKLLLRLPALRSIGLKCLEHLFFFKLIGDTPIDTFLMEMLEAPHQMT
compound,measurement,setting,value
Cc1ccc(NC(=O)c2cc(-n3cc4ccc(C(=O)O)cc4n3)ccc2N2CCCCC2)cc1,solubility kinetic at 2 h,[1],< 2 µM
same,Activity,[2],97%
same,Papp B→A at 10 µM,[3],31 ×10⁻⁶ cm/s
same,microsomal CLint at 1 µM,[4],< 17 µL/min/mg
same,Activity,Mus musculus,Active
same,EC50,Bile acid receptor,> 100 µM
same,EC50,[5],> 100 µM
same,EC50,[6],> 100 µM
